Measurements of several laboratories.
Compare with care: the assays were run in different laboratories.
Target: Ephrin type-A receptor 6 (EPHA6, Homo sapiens, UniProt Q9UF33)
Residues used in one study (Q9UF33 1-1036): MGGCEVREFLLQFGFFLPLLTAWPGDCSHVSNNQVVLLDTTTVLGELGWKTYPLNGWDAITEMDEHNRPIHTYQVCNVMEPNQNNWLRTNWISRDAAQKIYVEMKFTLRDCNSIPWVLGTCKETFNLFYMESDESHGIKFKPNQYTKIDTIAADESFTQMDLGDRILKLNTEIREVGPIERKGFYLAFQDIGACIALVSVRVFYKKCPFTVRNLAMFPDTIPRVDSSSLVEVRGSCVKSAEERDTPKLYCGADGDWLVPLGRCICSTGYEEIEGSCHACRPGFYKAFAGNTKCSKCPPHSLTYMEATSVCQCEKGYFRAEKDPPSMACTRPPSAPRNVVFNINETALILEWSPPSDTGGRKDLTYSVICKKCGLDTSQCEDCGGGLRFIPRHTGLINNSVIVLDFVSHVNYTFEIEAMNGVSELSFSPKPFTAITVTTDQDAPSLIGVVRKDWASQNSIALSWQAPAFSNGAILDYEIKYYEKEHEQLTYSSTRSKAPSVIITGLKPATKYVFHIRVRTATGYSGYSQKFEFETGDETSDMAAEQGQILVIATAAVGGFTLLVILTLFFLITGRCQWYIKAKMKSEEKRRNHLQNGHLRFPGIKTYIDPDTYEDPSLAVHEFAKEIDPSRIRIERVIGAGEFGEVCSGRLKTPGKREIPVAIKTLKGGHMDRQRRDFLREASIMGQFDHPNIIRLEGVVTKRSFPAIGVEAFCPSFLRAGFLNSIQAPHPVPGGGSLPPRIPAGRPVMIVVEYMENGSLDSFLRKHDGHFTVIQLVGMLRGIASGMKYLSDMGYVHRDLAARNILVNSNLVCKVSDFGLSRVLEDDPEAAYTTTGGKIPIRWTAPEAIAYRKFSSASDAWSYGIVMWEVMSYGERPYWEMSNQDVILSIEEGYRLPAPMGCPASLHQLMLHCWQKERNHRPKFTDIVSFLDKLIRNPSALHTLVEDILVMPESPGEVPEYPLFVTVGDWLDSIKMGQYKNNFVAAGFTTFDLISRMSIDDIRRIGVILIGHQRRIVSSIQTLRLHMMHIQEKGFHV

`CC/C(=N\NC(=O)NCc1cccc(O)c1)c1ccc(O)c(C)c1O` has an inhibition of 1.5% (enzyme activity; inhibitor; 0.1 µM).
The remaining signal of `Nc1ncnc2occ(-c3ccc(NC(=O)Nc4cc(C(F)(F)F)ccc4F)cc3)c12` is reported as 0% (cell-free assay; 20 µM).
With `N#Cc1ccc(Nc2ccc3[nH]c(=O)[nH]c3c2)c(Cl)c1` the remaining binding was 82% (cell-free assay; competition with immobilised ligand; 1 µM).
With `CC(C)(O)[C@H]1CC[C@H](Nc2ccc3ncc(-c4cccc(C(F)(F)F)c4)n3n2)CC1` the remaining activity was 91.1% (enzyme activity; inhibitor; 1 µM).
With `CC(C)(C)c1nc(-c2cccc(NS(=O)(=O)c3c(F)cccc3F)c2F)c(-c2ccnc(N)n2)s1` the remaining activity was 72% (enzyme activity; inhibitor; radiometric; 1 µM).
The remaining signal of `CNC(=O)c1cc(Oc2ccc(NC(=O)Nc3ccc(Cl)c(C(F)(F)F)c3)cc2)ccn1` is reported as 42% (cell-free assay; 0.5 µM).
The remaining activity of `O=C(Nc1cnn(-c2csc(C(=O)NC3COC3)c2)c1)Nc1ccccc1Cl` is reported as 99.5% (enzyme activity; inhibitor; 5 µM).
The remaining signal of `Oc1cccc(-c2nc(N3CCOCC3)c3oc4ncccc4c3n2)c1` is reported as 79% (cell-free assay; 0.5 µM).
`CS(=O)(=O)N1CCCC(NC(=O)[C@H](CCC2CCCCC2)NC(=O)c2ccc(CNC(=O)c3cnc4ccccn34)cc2)C1` (stereo partly shown) gave a remaining binding of 100% (cell-free assay; competition with immobilised ligand; 0.1 µM).
`Cc1sc(C(=O)NC2COC2)cc1-n1cc(NC(=O)Nc2c(F)cccc2Cl)cn1` has a remaining activity of 80.2% (enzyme activity; inhibitor; 10 µM).
For `Cc1ccc(C(=O)Nc2ccc(CN3CCN(C)CC3)c(C(F)(F)F)c2)cc1C#Cc1cnc2cccnn12`, the remaining signal was 45% (cell-free assay; 23.5 nM).
The remaining binding of `CC(=O)Nc1c(C(C)=O)c(=O)n(C)c2nc(-c3ccc(Cl)cc3Cl)c(-c3ccc(Cl)cc3)cc12` is reported as 100% (cell-free assay; competition with immobilised ligand; 1 µM).
For `CC(C)(C)c1nc2c(s1)c1nc(N)ncc1c1ccc(NS(=O)(=O)c3c(F)cccc3F)c(F)c12`, the remaining activity was 99% (enzyme activity; inhibitor; radiometric; 1 µM).
